Activity calls are given as the source filed them. No cut-off for these calls is given here.

A short description of assay [1]: Cytotoxicity against human MDA-MB-231 cells assessed as reduction in cell viability after 24 hrs in presence of 10% fetal calf serum by MTS assay. In kind it is functional, cell-based. The note with it: MDA-MB-231, 24 h. The method in brief: (§1)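 Cells in exponential growth, 3×10^3 per well, in medium with 10% FCS. Capan-2, PaCa3, MDA-MB 231, SUM 159 and PC3 were grown in DMEM/Ham's F12 with glutamine 2 mM and insulin 10 µg/ml. U87 was grown in EMEM and LNCaP in RPMI, each with glutamine. Compound 0.1–100 µM, continuous exposure (24 h; 48 h for the 48 h lines). MTS, OD 490 nm. IC50 read graphically. Three independent experiments in octuplicate.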

Assay [2] has as its target Sigma non-opioid intracellular receptor 1 (Cavia porcellus, UniProt Q60492). Briefly: Displacement of [3H]-pentazocine from sigma 1 receptor in guinea pig brain cortical membrane after 120 mins by scintillation counting analysis. It counts as cell membranes. The method in brief:
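Nonspecific binding defined with unlabeled (+)-pentazocine. Filtration, then scintillation counting. IC50 by nonlinear regression, converted to Ki by Cheng–Prusoff.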

Assay [3] is described as follows: Induction of apoptosis in human Paca3 cells assessed as late apoptotic cells in presence of 10% fetal calf serum at 25 uM after 24 hrs by annexin V-FITC/propidium iodide staining-based flow cytometry (reference value: 4 +/- 0.8%). It counts as functional.
Assay [4] in a line: Cytotoxicity against human Capan2 cells assessed as reduction in cell viability after 24 hrs in absence of 10% fetal calf serum by MTS assay. It counts as functional, cell-based. The note with it: Capan-2, 24 h. The method in brief: (§2)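 Cells starved 24 h in low-glucose medium without FCS, then treated 24 h with compound in serum-free conditions. MTS read-out, OD 490 nm, expressed as percent of untreated control. IC50 read graphically from the dose-response plot. Three independent experiments in octuplicate.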

The nature of assay [5]: Cytotoxicity against human U87 cells assessed as reduction in cell viability after 24 hrs in presence of 10% fetal calf serum by MTS assay. It counts as functional, cell-based, U-87MG ATCC. The following applies: U-87 MG. The method in brief: as §1
The subject of another assay is Paca3. Briefly: Induction of apoptosis in human Paca3 cells at 25 uM after 24 hrs in presence of 10% fetal calf serum by TUNEL assay. It counts as functional, cell-based. The method in brief: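 PaCa3 cells in serum medium, exposed 24 h (10, 25, 50 μM tested). Cells fixed in 1% formaldehyde, held in 70% ethanol, permeabilized with 0.1% Triton X-100. TdT/FITC-dUTP labelling 90 min at 37 °C, then propidium iodide 2.5 μg/ml with RNase. Percent apoptotic cells by flow cytometry.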

Assay [6] in a line: Cytotoxicity against human Paca3 cells assessed as decrease in cell viability using complete medium after 24 hrs by MTS assay. In kind it is functional, cell-based. The note with it: Paca3, 24 h. The method in brief:
as §1

Assay [7] is described as follows: Cytotoxicity against human Paca3 cells assessed as decrease in cell viability under starvation condition after 24 hrs by MTS assay. The note with it: Paca3, 24 h. In kind it is functional, cell-based. The method in brief:
as §2

Chain of Sigma non-opioid intracellular receptor 1 (Q60492 whole entry): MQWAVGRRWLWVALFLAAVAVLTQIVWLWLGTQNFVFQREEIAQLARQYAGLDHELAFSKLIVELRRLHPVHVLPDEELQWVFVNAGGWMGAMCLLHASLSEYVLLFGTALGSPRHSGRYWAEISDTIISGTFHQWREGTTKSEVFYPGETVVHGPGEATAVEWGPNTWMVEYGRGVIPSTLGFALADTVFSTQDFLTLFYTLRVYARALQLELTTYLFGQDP

As to `C/C(=C\CN1CCC(Cc2ccccc2)CC1)c1ccc2ccccc2c1`, the IC50 in assay [1] was 64.9 µM; in assay [4], 9.61 µM; in assay [5], 60.6 µM; in assay [6] it was 49.8 µM; in assay [7], 7 µM. The compound also yielded a Ki in assay [2] of 0.012 µM. Besides, the Activity in assay [3] is listed as 34.1%. Further, the outcome in the assay with Paca3 was Active.

Source of the values: ChEMBL document CHEMBL3877244, “Synthesis and biological evaluation of new aryl-alkyl(alkenyl)-4-benzylpiperidines, novel Sigma Receptor (SR) modulators, as potential anticancer-agents” (Eur J Med Chem, 2016).
